In paper PMC6347502 (Photochemistry and photobiology, 2018):
“And” between values parts separate entries of the source, which are not always exact repeats. Equal values may be shown once. Read-outs that look alike come from different tables or passages of the source.

Assays:
[1] = cited from earlier work
[2] = aerated MeCN; cited from earlier work
[3] = system: pUC19 plasmid DNA; assay: DNA photocleavage, plasmid gel mobility shift assay; format: biochemical; conditions: pUC19 20 μM NPs, visible light 14 J cm^−2
[4] = Nanosecond transient absorption lifetime; format: physicochemical; conditions: degassed MeCN
How it was run: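 Nanosecond laser flash photolysis on MeCN solutions argon-purged for 45 min. Excitation was 355 nm from a Nd:YAG third harmonic (4.1 ns pulse, 1 Hz). Transient difference absorption spectra were recorded and lifetimes taken from signal decays.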

[5] = system: HL-60 human promyelocytic leukemia cells; assay: Cytotoxicity and photocytotoxicity, resazurin cell viability, leukemia cells; format: cell-based
How it was run: (§1)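 HL-60 cells (suspension, RPMI 1640 + 20% FBS) or SK-MEL-28 cells (adherent, EMEM + 10% FBS) were used in log phase at ≥93% viability and equilibrated for 3 h. Chloride salts were diluted in DPBS (1 nM–300 µM; DMSO <0.1%) and incubated 16 h at 37 °C, 5% CO₂. Cells were then kept dark or given 100 J cm⁻² of visible light (400–700 nm, 44 mW cm⁻²) or red LED light (625 nm, 52.5 mW cm⁻²). After 48 h, resazurin was added for 3 h; fluorescence ex 530/em 620 nm. Triplicate. EC50 from sigmoidal dose–response fit; PI = dark/light EC50.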

[6] = Steady-state and time-resolved emission; format: physicochemical
How it was run: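 PF₆⁻ salts, 5–20 µM, in MeCN argon-sparged in a long-stem cuvette, or as 4:1 EtOH:MeOH glass frozen in liquid N₂ (77 K). Quantum yields from corrected steady-state spectra relative to [Ru(bpy)₃](PF₆)₂ (0.095 deaerated MeCN at 298 K; 0.38 at 77 K). Lifetimes measured with nitrogen/dye laser excitation at 457 nm, monitored at emission maximum, stroboscopic detection.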

[7] = Singlet oxygen sensitization quantum yield; format: physicochemical
[8] = UV-vis absorption, molar extinction coefficient at 625 nm; format: physicochemical
How it was run: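 PF₆⁻ salts in spectroscopic-grade MeCN. ε was taken from the slope of absorbance versus concentration over five concentrations, measured in duplicate.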

[9] = system: SK-MEL-28 malignant melanoma cells; assay: Cytotoxicity and photocytotoxicity, resazurin cell viability, melanoma cells; format: cell-based, human
How it was run: as §1

SMILES	Φem reference value ([1]; 77 K in frozen 4:1 v/v EtOH:MeOH)	Φem reference value ([1]; 298 K in aerated MeCN)	Φem reference value ([1]; 298 K in deaerated MeCN)	emission lifetime [1] [μs]	ΦΔ of standard [2]	MC:NP ratio for complete photocleavage (conversion of Form I to Form II DNA) [3]	τTA, lifetime of nonemissive 3IL state [4] [μs]	PI red light, HL60 ([5]; ratio of dark to red-light (625 nm) EC50, HL60)	PI visible light, HL60 ([5]; ratio of dark to visible-light EC50, HL60)	τem 77 K ([6]; 77 K, EtOH:MeOH (4:1) glass)	Φ (emission quantum yield) 77 K ([6]; 77 K, EtOH:MeOH (4:1) glass, PF6 salt)	τem 298 K ([6]; 298 K, argon-purged MeCN)	Φ (emission quantum yield) 298 K ([6]; 298 K, argon-purged MeCN, PF6 salt)	ΦΔ (singlet oxygen quantum yield) 298 K ([7]; air-saturated MeCN at 298 K, relative to [Ru(bpy)3](PF6)2)	1O2 quantum yield (ΦΔ) ([7]; air-saturated MeCN, room temperature)	molar absorptivity at 625 nm (ε625 nm) [8] [M⁻¹ cm⁻¹]	PI red light, SKMEL28 ([9]; ratio of dark to red-light (625 nm) EC50, SKMEL28)	PI (phototherapeutic index) visible light, SKMEL28 ([9]; ratio of dark to visible-light EC50, SKMEL28)	EC50 ([9]; read-out: EC50 dark, SKMEL28, SKMEL28, dark) [µM]
F[P-](F)(F)(F)(F)F.F[P-](F)(F)(F)(F)F.[Ru+2].c1ccc(-c2ccccn2)nc1.c1ccc(-c2ccccn2)nc1.c1ccc(-c2ccccn2)nc1 [[Ru(bpy)3](PF6)2]	0.38	0.012	0.095	0.9	0.56	–	–	–	–	–	–	–	–	–	–	–	–	–	–
F[P-](F)(F)(F)(F)F.F[P-](F)(F)(F)(F)F.[Ru+2].c1ccc(-c2ccccn2)nc1.c1ccc(-c2ccccn2)nc1.c1csc(-c2ccc(-c3cc4cccnc4c4ncccc34)s2)c1 [Compound 2, Ru(bpy)2(phen-2T)PF6]	–	–	–	–	–	1	43	19	835	6,600 ns	0.14	1,030 ns	0.0092	0.78	74–78% and 78% and 74%	< 100	2	150	32 ± 1
